# Key:
# Bcl-2-like protein 1 = Bcl-2-like protein 1 (Homo sapiens, UniProt Q07817); test: Inhibition of c-terminal 6xHis-tagged Bcl-xL (amino acids 1 to 209) (unknown origin) preincubated for 1 hr prior to substrate addition measured after 20 mins by fluorescence polarization assay
# Procedure, shortened: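 Bcl-xL (aa 1–209, C-terminal 6xHis) at 0.8 nM preincubated 1 h with serial antagonist dilutions, then 2 nM FITC-labelled Bim BH3 peptide tracer added; buffer 20 mM HEPES pH 7.5, 1 mM DTT, 0.005% Tween-20, 50 mM NaCl.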
# [1] = molecular target: Apoptosis regulator Bcl-2 (Homo sapiens, UniProt P10415); test: Inhibition of c-terminal 6xHis-tagged Bcl-2 (amino acids 1 to 204) (unknown origin) preincubated for 1 hr prior to substrate addition measured after 20 mins by fluorescence polarization assay
# Sequence of Apoptosis regulator Bcl-2 (P10415 whole entry, the tested form may be a part): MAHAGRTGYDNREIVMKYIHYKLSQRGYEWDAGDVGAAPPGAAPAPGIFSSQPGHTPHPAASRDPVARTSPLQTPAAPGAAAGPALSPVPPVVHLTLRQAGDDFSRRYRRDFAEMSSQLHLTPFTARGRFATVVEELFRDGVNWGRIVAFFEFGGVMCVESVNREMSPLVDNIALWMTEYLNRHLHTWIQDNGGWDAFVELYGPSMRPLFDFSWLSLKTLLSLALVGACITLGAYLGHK
# RS4-11 = test: Induction of apoptosis in human RS4:11 cells overexpressing BCL-2 assessed as caspase 3/7 activation after 6 hrs by quantitative luminescence assay; format: functional, cell-based; settings: RS4-11, 6 h
# Procedure, shortened: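 RS4;11 cells seeded 10,000/well in RPMI with 10% FBS; after 16 h, compound added in duplicate for 6 h at 37 °C. Equal volume of Caspase-Glo 3/7 reagent added, 1 h, luminescence read. DMSO set minimum and ABT-263 maximum caspase activity. EC50 averaged from at least two experiments.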
# [2] = Equilibrium solubility of the compound at pH 7.4; format: physicochemical; settings: buffer
# [3] = Dissociation constant, pKa of the compound; format: physicochemical
# Sequence of Bcl-2-like protein 1 (Q07817 whole entry, the tested form may be a part): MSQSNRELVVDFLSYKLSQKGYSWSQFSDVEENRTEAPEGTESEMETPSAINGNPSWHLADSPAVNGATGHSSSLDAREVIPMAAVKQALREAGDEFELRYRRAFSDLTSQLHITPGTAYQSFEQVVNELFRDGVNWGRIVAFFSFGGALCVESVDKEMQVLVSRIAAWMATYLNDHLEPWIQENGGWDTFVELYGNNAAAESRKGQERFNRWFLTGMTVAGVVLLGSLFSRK
IC50 (Bcl-2-like protein 1) [nM],IC50 [1] [nM],EC50 (RS4-11) [nM],solubility thermodynamic [2] [µM],pKa [3],Compound
< 10,< 10,51,2,–,CN(C)C(=O)COc1ccc(-c2ccc(Cl)cc2)c(CN2CCN(c3ccc(C(=O)NS(=O)(=O)c4ccc(N[C@H](CCN5CCOCC5)CSc5ccccc5)c(S(=O)(=O)C(F)(F)F)c4)cc3)CC2)c1
21,87,> 1100,27,–,O=C(NS(=O)(=O)c1ccc(N[C@H](CCN2CCOCC2)CSc2ccccc2)c(S(=O)(=O)C(F)(F)F)c1)c1ccc(N2CCC(S(=O)(=O)c3ccccc3-c3ccc(Cl)cc3)CC2)cc1
15,< 10,201,–,–,O=C(NS(=O)(=O)c1ccc(N[C@H](CCN2CCOCC2)CSc2ccccc2)c(S(=O)(=O)C(F)(F)F)c1)c1ccc(N2CCN(Cc3ccncc3-c3ccc(Cl)cc3)CC2)cc1
38,40,> 10000,< 1,–,O=C(NS(=O)(=O)c1ccc(N[C@H](CCN2CCOCC2)CSc2ccccc2)c(S(=O)(=O)C(F)(F)F)c1)c1ccc(N2CCN(Cc3cn[nH]c3-c3ccc(Cl)cc3)CC2)cc1
< 10,< 10,420,< 1,–,Cn1ncc(CN2CCN(c3ccc(C(=O)NS(=O)(=O)c4ccc(N[C@H](CCN5CCOCC5)CSc5ccccc5)c(S(=O)(=O)C(F)(F)F)c4)cc3)CC2)c1-c1ccc(Cl)cc1
< 10,< 10,18,< 1,–,CN(C)C(=O)COc1cccc(-c2ccc(Cl)cc2)c1CN1CCN(c2ccc(C(=O)NS(=O)(=O)c3ccc(N[C@H](CCN4CCOCC4)CSc4ccccc4)c(S(=O)(=O)C(F)(F)F)c3)cc2)CC1
–,< 10,4,< 1,–,CN(C)CCOc1cccc(-c2ccc(Cl)cc2)c1CN1CCN(c2ccc(C(=O)NS(=O)(=O)c3ccc(N[C@H](CCN4CCOCC4)CSc4ccccc4)c(S(=O)(=O)C(F)(F)F)c3)cc2)CC1
< 10,< 10,23,< 1,–,CN(C)CCOc1ccc(-c2ccc(Cl)cc2)c(CN2CCN(c3ccc(C(=O)NS(=O)(=O)c4ccc(N[C@H](CCN5CCOCC5)CSc5ccccc5)c(S(=O)(=O)C(F)(F)F)c4)cc3)CC2)c1
16,11,11,14,–,O=C(NS(=O)(=O)c1ccc(N[C@H](CCN2CCOCC2)CSc2ccccc2)c(S(=O)(=O)C(F)(F)F)c1)c1ccc(N2CCN(Cc3ccccc3-c3ccc(Cl)cc3)CC2)cc1
63,19,> 3190,< 1,–,N=C(NS(=O)(=O)c1ccc(N[C@H](CCN2CCOCC2)CSc2ccccc2)c(S(=O)(=O)C(F)(F)F)c1)c1ccc(N2CCN(Cc3ccccc3-c3ccc(Cl)cc3)CC2)cc1
378,270,563,38,3.6,O=C(NS(=O)(=O)c1ccc(N[C@H](CCN2CCOCC2)CSc2ccccc2)c(S(=O)(=O)C(F)(F)F)c1)c1ccc(N2CCN(Cc3ccccc3-c3ccc(Cl)cc3)CC2)nn1
39,18,177,3,3.5,O=C(NS(=O)(=O)c1ccc(N[C@H](CCN2CCOCC2)CSc2ccccc2)c(S(=O)(=O)C(F)(F)F)c1)c1cnc(N2CCN(Cc3ccccc3-c3ccc(Cl)cc3)CC2)nc1
98,119,385,2,2.6,O=C(NS(=O)(=O)c1ccc(N[C@H](CCN2CCOCC2)CSc2ccccc2)c(S(=O)(=O)C(F)(F)F)c1)c1csc(N2CCN(Cc3ccccc3-c3ccc(Cl)cc3)CC2)n1
77,> 468,610,< 1,–,O=C(NS(=O)(=O)c1ccc(N[C@H](CCN2CCOCC2)CSc2ccccc2)c(S(=O)(=O)C(F)(F)F)c1)c1ccc(N2CC3(CN(Cc4ccccc4-c4ccc(Cl)cc4)C3)C2)cc1
308,> 1100,> 1100,4,–,O=C(NS(=O)(=O)c1ccc(N[C@H](CCN2CCOCC2)CSc2ccccc2)c(S(=O)(=O)C(F)(F)F)c1)c1ccc(P2(=O)CCN(Cc3ccccc3-c3ccc(Cl)cc3)CC2)cc1
18,54,> 1100,21,–,O=C(NS(=O)(=O)c1ccc(N[C@H](CCN2CCOCC2)CSc2ccccc2)c(S(=O)(=O)C(F)(F)F)c1)c1ccc(N2CCP(=O)(Cc3ccccc3-c3ccc(Cl)cc3)CC2)cc1
38,250,> 921,35,–,O=C(NS(=O)(=O)c1ccc(N[C@H](CCN2CCOCC2)CSc2ccccc2)c(S(=O)(=O)C(F)(F)F)c1)c1ccc(N2CCC(Oc3ccccc3-c3ccc(Cl)cc3)CC2)cc1
< 10,65,> 1100,–,–,O=C(NS(=O)(=O)c1ccc(N[C@H](CCN2CCOCC2)CSc2ccccc2)c(S(=O)(=O)C(F)(F)F)c1)c1ccc(N2CCC(C(=O)c3ccccc3-c3ccc(Cl)cc3)CC2)cc1
31,61,> 516,27,–,O=C(NS(=O)(=O)c1ccc(N[C@H](CCN2CCOCC2)CSc2ccccc2)c(S(=O)(=O)C(F)(F)F)c1)c1ccc(N2CCC(Sc3ccccc3-c3ccc(Cl)cc3)CC2)cc1
11,19,90,26,–,O=C(NS(=O)(=O)c1ccc(N[C@H](CCN2CCOCC2)CSc2ccccc2)c(S(=O)(=O)C(F)(F)F)c1)c1ccc(N2CCC([S@@+]([O-])c3ccccc3-c3ccc(Cl)cc3)CC2)cc1
54,545,> 1100,12,–,O=C(NS(=O)(=O)c1ccc(N[C@H](CCN2CCOCC2)CSc2ccccc2)c(S(=O)(=O)C(F)(F)F)c1)c1ccc(N2CCC([S@+]([O-])c3ccccc3-c3ccc(Cl)cc3)CC2)cc1
< 10,< 10,504,2,–,N#CC1(Cc2ccccc2-c2ccc(Cl)cc2)CCN(c2ccc(C(=O)NS(=O)(=O)c3ccc(N[C@H](CCN4CCOCC4)CSc4ccccc4)c(S(=O)(=O)C(F)(F)F)c3)cc2)CC1
< 10,< 10,395,< 1,–,NCC1(Cc2ccccc2-c2ccc(Cl)cc2)CCN(c2ccc(C(=O)NS(=O)(=O)c3ccc(N[C@H](CCN4CCOCC4)CSc4ccccc4)c(S(=O)(=O)C(F)(F)F)c3)cc2)CC1
30,17,1790,< 1.5,–,CCOC(=O)C1(Cc2ccccc2-c2ccc(Cl)cc2)CCN(c2ccc(C(=O)NS(=O)(=O)c3ccc(N[C@H](CCN4CCOCC4)CSc4ccccc4)c(S(=O)(=O)C(F)(F)F)c3)cc2)CC1
< 10,59,112,6,–,O=C(NS(=O)(=O)c1ccc(N[C@H](CCN2CCOCC2)CSc2ccccc2)c(S(=O)(=O)C(F)(F)F)c1)c1ccc(N2CCC(CO)(Cc3ccccc3-c3ccc(Cl)cc3)CC2)cc1
21,21,3980,< 1,–,O=C(NS(=O)(=O)c1ccc(N[C@H](CCN2CCOCC2)CSc2ccccc2)c(S(=O)(=O)C(F)(F)F)c1)c1ccc(N2CCN(Cc3ccccc3-c3ncc(Cl)cn3)CC2)cc1
–,–,14,–,–,CC1(C)CCC(c2ccc(Cl)cc2)=C(CN2CCN(c3ccc(C(=O)NS(=O)(=O)c4ccc(N[C@H](CCN5CCOCC5)CSc5ccccc5)c(S(=O)(=O)C(F)(F)F)c4)cc3)CC2)C1 [NAVITOCLAX]

Compound,IC50 (Bcl-2-like protein 1) [nM],IC50 [1] [nM],EC50 (RS4-11) [nM],solubility thermodynamic [2] [µM],pKa [3]
O=C(NS(=O)(=O)c1ccc(N[C@H](CCN2CCOCC2)CSc2ccccc2)c(S(=O)(=O)C(F)(F)F)c1)c1ccc(N2CCN(Cc3cccnc3-c3ccc(Cl)cc3)CC2)cc1,25,26,374,–,–

# From ChEMBL document CHEMBL3351631, “Towards the next generation of dual Bcl-2/Bcl-xL inhibitors” (Bioorg Med Chem Lett, 2014)
